Results: ChEMBL document CHEMBL3797120, “Identification of 1,2,3-triazole derivatives that protect pancreatic β cells against endoplasmic reticulum stress-mediated dysfunction and death through the inhibition of C/EBP-homologous protein expression” (Bioorg Med Chem, 2016)
Active and inactive are the calls of the source. The calls are words filed in the database; no cut-off is given here.

How the values were obtained:
[1] = system: INS1; assay: Cytoprotective activity in endoplasmic reticulum stressed rat INS-1 cells assessed as rescue from tunicamycin-mediated reduction in cell viability at 10 uM after 72 hrs by CellTiter-Glo assay relative to control; format: functional
Procedure, shortened: (§1)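 INS-1 cells seeded at 3 × 10³/well and exposed for 72 h to Tm 0.1 μg/ml plus compound. Viability measured as ATP by CellTiter-Glo. Tm alone was set to 0% and DMSO without Tm to 100% rescue. Values are the mean of three experiments. EC50 was derived for survival.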

[2] = Inhibition of endoplasmic reticulum stress-mediated upregulation of CHOP mRNA expression in tunicamycin-treated rat INS-1 cells at 20 uM after 2 to 8 hrs by qRT-PCR method; format: functional, cell-based; settings: INS1
[3] = system: INS1; assay: Cytoprotective activity in endoplasmic reticulum stressed rat INS-1 cells assessed as rescue from tunicamycin-mediated reduction in cell survival after 72 hrs by CellTiter-Glo assay; settings: INS1, 72 h
[4] = system: HEK293; assay: Inhibition of endoplasmic reticulum stress-mediated upregulation of CHOP mRNA expression in tunicamycin-treated HEK293 cells after 2 to 8 hrs by qRT-PCR method; format: functional, cell-based; settings: Homo sapiens
Procedure, shortened: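 HEK293 cells seeded at 4 × 10⁵/well and treated with Tm 1 μg/ml plus 20 μM compound or DMSO for the indicated times. CHOP mRNA was measured by qRT-PCR (2 μg RNA reverse transcribed), normalized to human cyclophilin A, and reported as fold change. Means ± SD of triplicates.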

[5] = system: INS1; assay: Cytoprotective activity in endoplasmic reticulum stressed rat INS-1 cells assessed as rescue from tunicamycin-mediated reduction in cell viability at 5 uM after 72 hrs by CellTiter-Glo assay relative to control; format: functional; procedure, shortened: as §1
[6] = system: HEK293; assay: Inhibition of endoplasmic reticulum stress-mediated upregulation of CHOP gene expression in tunicamycin-treated HEK293 cells after 24 hrs by bright-glo luciferase reporter gene assay; format: functional, cell-based; settings: Homo sapiens, HEK293, 24 h
Procedure, shortened: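 HEK293 cells stably carrying a CHOP promoter-luciferase reporter were seeded at 7 × 10³/well and incubated 16 h. Compound at indicated concentrations and Tm 1 μg/mL were added, and luciferase read by Bright-Glo 24 h later. IC50 determined for CHOP-Luc inhibition.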

[7] = system: INS1; assay: Cytoprotective activity in endoplasmic reticulum stressed rat INS-1 cells assessed as rescue from tunicamycin-mediated reduction in cell viability at 20 uM after 72 hrs by CellTiter-Glo assay relative to control; format: functional; procedure, shortened: as §1

| SMILES | %max [1] | inhibition [2] | EC50 [3] | inhibition [4] | %max [5] | IC50 [6] | %max [7] |
| --- | --- | --- | --- | --- | --- | --- | --- |
| CCc1cccc(C)c1NC(=O)c1nnn(-c2cccc(Cl)c2C)c1C | 97% | Active | – | – | – | – | – |
| Cc1c(C(=O)Nc2cccc(F)c2)nnn1-c1ccc(C(C)C)cc1 | – | – | 1300 nM | Active | 33% | 13 nM | – |
| Cc1c(Cl)cccc1NC(=O)c1nnn(-c2ccccc2Cl)c1C | – | Active | 3100 nM | – | – | – | 94% |
| Cc1c(C(=O)Nc2ccccc2F)nnn1-c1ccc(C(C)C)cc1 | – | – | 2100 nM | – | 29% | 35 nM | – |
| Cc1c(C(=O)Nc2ccccc2)nnn1-c1ccccc1 | – | – | 9500 nM | – | – | 1500 nM | 12% |
